Test results reported in ChEMBL document CHEMBL1126317, “2-(aminoalkyl)-5-nitropyrazolo[3,4,5-kl]acridines, a new class of anticancer agents” (1992).
Each block holds one compound with its values, some of them ahead of it. The source made the active and inactive calls. No cut-off for these calls is given here.

Assays:
L1210 [1] = experiment: In vitro antitumor activity against L1210 leukemia cell line.; type: functional; details: Mus musculus, read-out: ID50 (the source's name)
Mus musculus [2] = experiment: In vivo antitumor activity of the compound(ip, 25 mg/kg for 5 days) against CD2F1 mice implanted intraperitoneally with P388 leukemia cells.; type: functional; details: route intraperitoneal
Mus musculus [3] = experiment: In vivo antitumor activity of the compound(ip, 25 mg/kg for 5 days) against CD2F1 mice implanted intraperitoneally with P388 leukemia cells; Day 30 survivors=1/6; type: functional; details: route intraperitoneal
Mus musculus [4] = experiment: In vivo antitumor activity of the compound(ip, 6.25 mg/kg for 5 days) against CD2F1 mice implanted intraperitoneally with P388 leukemia cells; Day 30 survivors=1/6; type: functional; details: route intraperitoneal
Mus musculus [5] = experiment: In vivo antitumor activity of the compound(ip, 6.25 mg/kg for 5 days) against CD2F1 mice implanted intraperitoneally with P388 leukemia cells.; type: functional; details: route intraperitoneal
Mus musculus [6] = experiment: In vivo antitumor activity of the compound(ip, 200 mg/kg for 5 days) against CD2F1 mice implanted intraperitoneally with P388 leukemia cells.; type: functional; details: route intraperitoneal
HCT-8 [7] = experiment: In vitro antitumor activity against HCT-8 human colon line; IA= Inactive; type: functional, cell-based
L1210 [8] = experiment: In vitro antitumor activity against L1210 leukemia cell line; IA= Inactive; type: functional, cell-based; details: Mus musculus
Mus musculus [9] = experiment: In vivo antitumor activity of the compound(ip, 50 mg/kg for 5 days) against CD2F1 mice implanted intraperitoneally with P388 leukemia cells.; type: functional; details: route intraperitoneal
Mus musculus [10] = experiment: In vivo antitumor activity of the compound(ip, 12.5 mg/kg for 5 days) against CD2F1 mice implanted intraperitoneally with P388 leukemia cells.; type: functional; details: route intraperitoneal
Mus musculus [11] = experiment: In vivo antitumor activity of the compound(ip, 6 mg/kg for 5 days) against CD2F1 mice implanted intraperitoneally with P388 leukemia cells; Day 30 survivors=1/6; type: functional; details: route intraperitoneal
Mus musculus [12] = experiment: In vivo antitumor activity of the compound(ip, 6 mg/kg for 5 days) against CD2F1 mice implanted intraperitoneally with P388 leukemia cells.; type: functional; details: route intraperitoneal
HCT-8 [13] = experiment: In vitro antitumor activity against HCT-8 colon cancer cell line.; type: functional; details: Homo sapiens, read-out: ID50 (the source's name)
[14] = Ratio of the ID50's showing antitumor activity against HCT-8 and L1210 leukemia cell lines; type: functional
Outline: (§1)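 Ratio taken as ID50 in HCT-8 cells divided by ID50 in L1210 cells, both ID50s expressed as molar concentrations.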

Mus musculus [15] = experiment: In vivo antitumor activity of the compound(ip, 3.12 mg/kg for 5 days) against CD2F1 mice implanted intraperitoneally with P388 leukemia cells.; type: functional; details: route intraperitoneal
Mus musculus [16] = experiment: In vivo antitumor activity of the compound(ip, 3.12 mg/kg for 5 days) against CD2F1 mice implanted intraperitoneally with P388 leukemia cells; Day 30 survivors=2/6; type: functional; details: route intraperitoneal
Mus musculus [17] = experiment: In vivo antitumor activity of the compound(ip, 100 mg/kg for 5 days) against CD2F1 mice implanted intraperitoneally with P388 leukemia cells.; type: functional; details: route intraperitoneal
Mus musculus [18] = experiment: In vivo antitumor activity of the compound(ip, 12.5 mg/kg for 5 days) against CD2F1 mice implanted intraperitoneally with P388 leukemia cells; Day 30 survivors=1/6; type: functional; details: route intraperitoneal
Mus musculus [19] = experiment: In vivo antitumor activity of the compound(ip, 50 mg/kg for 5 days) against CD2F1 mice implanted intraperitoneally with P388 leukemia cells; Day 30 survivors=3/6; type: functional; details: route intraperitoneal
Mus musculus [20] = experiment: In vivo antitumor activity of the compound(ip, 3.13 mg/kg for 5 days) against CD2F1 mice implanted intraperitoneally with P388 leukemia cells.; type: functional; details: route intraperitoneal
Mus musculus [21] = experiment: In vivo antitumor activity of the compound(ip, 3.12 mg/kg for 5 days) against CD2F1 mice implanted intraperitoneally with P388 leukemia cells; Day 30 survivors=3/6; type: functional; details: route intraperitoneal
[22] = Ratio of the ID50's showing antitumor activity against HCT-8 and L1210 leukemia cell lines.; type: functional; outline: as §1

SMILES: CCN(CC)CCN1Nc2c3cc(N(C)C)ccc3nc3c([N+](=O)[O-])ccc1c23.CS(=O)(=O)O
IC50 (L1210 [1]): 900 nM
T/C (Mus musculus [2]): 178%
Activity (Mus musculus [3]): 1

SMILES: COc1ccc2c(c1Cl)-c1nn(CCCN(C)C)c3ccc([N+](=O)[O-])c(c13)N2.CS(=O)(=O)O
Activity (Mus musculus [4]): 1
IC50 (L1210 [1]): 100 nM
T/C (Mus musculus [5]): 221%

SMILES: CCN(CC)CCN1Nc2c3c(O)cccc3nc3c([N+](=O)[O-])ccc1c23.CS(=O)(=O)O
IC50 (L1210 [1]): 600 nM
T/C (Mus musculus [6]): 117%

SMILES: COc1ccc2c(c1)-c1nn(CCCl)c3ccc([N+](=O)[O-])c(c13)N2
ID50 (HCT-8 [7]): inactive
ID50 (L1210 [8]): inactive

SMILES: Cc1ccc2c(c1)-c1nn(CCNCCO)c3ccc([N+](=O)[O-])c(c13)N2.Cl
T/C (Mus musculus [9]): 115%

IC50 (L1210 [1]): 6700 nM
SMILES: CN(C)CCCN1Nc2c3ccc(O)cc3nc3c([N+](=O)[O-])ccc1c23.Cl
T/C (Mus musculus [9]): 140%

IC50 (L1210 [1]): 210 nM
SMILES: COc1cc(OC)c2c(c1)-c1nn(CCN(C)C)c3ccc([N+](=O)[O-])c(c13)N2

SMILES: CCN(CC)CCN1Nc2c3cc(OC)cc(OC)c3nc3c([N+](=O)[O-])ccc1c23.CS(=O)(=O)O
IC50 (L1210 [1]): 760 nM
T/C (Mus musculus [9]): 88%

SMILES: CCCCOc1ccc2c(c1)-c1nn(CCNCCO)c3ccc([N+](=O)[O-])c(c13)N2.CS(=O)(=O)O
T/C (Mus musculus [10]): 175%
IC50 (L1210 [1]): 650 nM

SMILES: CCN(CC)CCOc1ccc2c(c1)-c1nn(CCN(CC)CC)c3ccc([N+](=O)[O-])c(c13)N2.CS(=O)(=O)O
IC50 (L1210 [1]): 500 nM
T/C (Mus musculus [9]): 118%

SMILES: CCN(CC)CCN1Nc2c3c(Cl)c(O)ccc3nc3c([N+](=O)[O-])ccc1c23.CS(=O)(=O)O
IC50 (L1210 [1]): 0.39 nM
Activity (Mus musculus [11]): 1
T/C (Mus musculus [12]): 196%

SMILES: CCN(CC)CCN1Nc2c3cc(OC)ccc3nc3c([N+](=O)[O-])ccc1c23.CS(=O)(=O)O
IC50 (L1210 [1]): 470 nM
T/C (Mus musculus [2]): 242%
IC50 (HCT-8 [13]): 120 nM
Ratio [14]: 0.26

SMILES: CS(=O)(=O)O.O=[N+]([O-])c1ccc2c3c(nn2CCN2CCCC2)-c2cc(O)ccc2Nc13
T/C (Mus musculus [15]): 250%
IC50 (L1210 [1]): 3 nM

SMILES: CN(C)CCN1Nc2c3cc(O)ccc3nc3c([N+](=O)[O-])ccc1c23.CS(=O)(=O)O
T/C (Mus musculus [15]): 228%
IC50 (L1210 [1]): 2.7 nM
Activity (Mus musculus [16]): 2

SMILES: CCN(CC)CCN1Nc2c3cc(C)ccc3nc3c([N+](=O)[O-])ccc1c23.CS(=O)(=O)O
T/C (Mus musculus [17]): 136%
IC50 (L1210 [1]): 860 nM

SMILES: CN(C)CCCN1Nc2c3ccccc3nc3c([N+](=O)[O-])ccc1c23.CS(=O)(=O)O
T/C (Mus musculus [10]): 214%
IC50 (L1210 [1]): 190 nM
Activity (Mus musculus [18]): 1

SMILES: COc1ccc2c(c1)-c1nn(CCN(C)C)c3ccc([N+](=O)[O-])c(c13)N2.CS(=O)(=O)O
IC50 (L1210 [1]): 400 nM
Activity (Mus musculus [19]): 3

SMILES: CN(C)CCN1Nc2c3cc(OC(=O)C(C)(C)C)ccc3nc3c([N+](=O)[O-])ccc1c23.CS(=O)(=O)O
T/C (Mus musculus [15]): 236%
IC50 (L1210 [1]): 2.9 nM
Activity (Mus musculus [16]): 2

SMILES: CCN(CC)CCN1Nc2c3cc(O)c(Cl)cc3nc3c([N+](=O)[O-])ccc1c23.CS(=O)(=O)O
IC50 (L1210 [1]): 150 nM
T/C (Mus musculus [9]): 125%

SMILES: CCOC(=O)Oc1ccc2c(c1)-c1nn(CCN(CC)CC)c3ccc([N+](=O)[O-])c(c13)N2.CS(=O)(=O)O
T/C (Mus musculus [20]): 243%

SMILES: CCOc1ccc2c(c1)-c1nn(CCCN(C)C)c3ccc([N+](=O)[O-])c(c13)N2.CS(=O)(=O)O
T/C (Mus musculus [10]): 236%
IC50 (L1210 [1]): 220 nM

SMILES: CC(=O)Oc1ccc2nc3c([N+](=O)[O-])ccc4c3c(c2c1)NN4CCN(C)C.CS(=O)(=O)O
Activity (Mus musculus [21]): 3
T/C (Mus musculus [15]): 265%
IC50 (L1210 [1]): 1.2 nM

SMILES: C=CCOc1ccc2nc3c([N+](=O)[O-])ccc4c3c(c2c1)NN4CCCN(C)C.CS(=O)(=O)O
T/C (Mus musculus [10]): 221%
IC50 (L1210 [1]): 2200 nM

SMILES: CCOc1ccc2c(c1)-c1nn(CCN(CC)CC)c3ccc([N+](=O)[O-])c(c13)N2.CS(=O)(=O)O
T/C (Mus musculus [10]): 220%
IC50 (L1210 [1]): 790 nM

SMILES: CN(C)CCCN1Nc2c3cc(O)ccc3nc3c([N+](=O)[O-])ccc1c23.CS(=O)(=O)O
Activity (Mus musculus [21]): 3
T/C (Mus musculus [15]): 270%
IC50 (L1210 [1]): 1.8 nM
IC50 (HCT-8 [13]): 12 nM
Ratio [22]: 6.7
